Screens (PubChem BioAssay)
OXTR potentiator = human OXTR potentiation. P30559. CHO-OTR cells, Fluo-8 calcium fluorescence, potentiator mode; 0% = oxytocin EC15, 100% = EC100. activation, % at 3 µM. 0.061% of 320,000 active. AID 2445;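 active means activation above that plate's cutoff, the mean activation of tested compounds plus 3 SD, cut at about 6.6% in these data, passing the limit was not always enough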;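 further: 100% uses oxytocin at 75 nM as the full agonist control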
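Replication – single well per compound, singlicate · Assay system – CHO cell line stably expressing human OTR · Timing – 6 min pre-incubation, 100 s read · Measure – normalized max/min fluorescence ratio, % activation · Doses – 3.0 µM, one dose · Detection – Fluo-8 calcium dye fluorescence · Probe or stimulus – oxytocin near EC15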
M4 ag = agonists of human muscarinic M4 receptor (CHRM4); P08173; CHO-K1 hM4/Gqi5, Fluo-8 calcium fluorescence; vehicle 0%, full acetylcholine response 100%; activation, % at 3 µM; 0.14% of 360,000 active; AID 624127;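 active means activation above the run mean over all test wells plus 3 SD, cut at about 32% in these data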;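 further: peak over basal fluorescence ratio per well then scaled between controls; 0% = DMSO wells and 100% = acetylcholine at EC100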
Target sequence (P08173 whole entry, looked up): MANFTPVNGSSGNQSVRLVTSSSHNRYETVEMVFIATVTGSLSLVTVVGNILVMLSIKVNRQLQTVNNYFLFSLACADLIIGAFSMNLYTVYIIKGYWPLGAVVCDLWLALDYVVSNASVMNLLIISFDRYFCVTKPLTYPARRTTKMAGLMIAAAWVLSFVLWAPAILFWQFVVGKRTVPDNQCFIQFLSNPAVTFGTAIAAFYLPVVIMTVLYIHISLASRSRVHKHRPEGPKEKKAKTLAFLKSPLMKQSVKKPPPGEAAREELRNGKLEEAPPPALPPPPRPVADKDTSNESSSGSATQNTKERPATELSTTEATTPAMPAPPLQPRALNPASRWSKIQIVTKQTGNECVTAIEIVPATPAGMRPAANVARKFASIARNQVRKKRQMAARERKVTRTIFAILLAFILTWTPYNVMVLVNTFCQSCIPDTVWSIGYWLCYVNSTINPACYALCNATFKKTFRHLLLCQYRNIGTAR
CHRM4 antagonist = CHRM4 antagonism in calcium assay. P08173. CHO-hM4 cells, ACh EC80, Fluo-8 calcium fluorescence. inhibition, % at 3 µM. 0.73% of 360,000 active. AID 624125;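 active means inhibition above its plate's cutoff, the mean inhibition of sample wells plus 3 SD, cut at about 27% in these data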;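 further: 0% = acetylcholine EC80 with DMSO and 100% = DMSO without agonist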
M4 PAM = positive allosteric modulators of human muscarinic M4 receptor. P08173. CHO-K1 hM4/Gqi5, Fluo-8 calcium fluorescence, ACh EC20; 0% = ACh EC20, 100% = maximal ACh. activation, % at 3 µM. 0.4% of 360,000 active. AID 624126;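 active means activation above its plate's cutoff, the mean activation of sample wells plus 3 SD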
V1aR counter = counter-screen for oxytocin receptor agonists: human V1a receptor agonists; 0.25% of 320,000 active; activation, % at 3 µM; P37288; CHO-V1R cells, Fluo-8 calcium fluorescence, agonist mode; 0% DMSO, 100% 3 nM vasopressin; AID 2797;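 active means activation above the mean activation of all tested compounds plus 3 SD, per screening run, cut at about 20% in these data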;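 further: signal is peak over basal fluorescence ratio across a 100 second FLIPR read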
OXTR agonist = human OXTR agonism. CHO-OTR cells, Fluo-8 calcium fluorescence; normalized: DMSO 0%, oxytocin 100%. 0.32% of 320,000 active. activation, % at 3 µM. P30559;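 active means activation above the mean of all tested compounds plus 3 SD, cutoff set per screening run, cut at about 20% in these data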;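 further: peak over basal fluorescence ratio from a 100 s FLIPR kinetic read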
An asterisk follows results filed as active; . = not tested or not shown. Compounds with a hit are over-represented: about 1.5% of the library has one in this group of screens.

SMILES	OXTR potentiator	M4 ag	CHRM4 antagonist	M4 PAM	V1aR counter	OXTR agonist
COc1ccc(Nc2sc(C(=O)c3ccc(Cl)cc3)c(N)c2C(=O)Nc2ccccc2OC)cc1	-26.0	73.6*	49.8*	-27.6	40.3*	47.2*
CC(=O)N1CCCc2cc(S(=O)(=O)N3CCCC(C(=O)N4CCN(c5cc(C)ccc5C)CC4)C3)ccc21 (stereo unspecified)	-22.5	36.6*	-13.8	-26.6	7.5	6.1
CNc1sc(C(=O)c2ccc(F)cc2)c(N)c1-c1nc2ccccc2s1	2.4	3.4	32.3*	14.9	0.5	3.2
OC[C@@H]1CN(Cc2ccccc2)C[C@H](n2cnc3c(NCc4ccncc4)ncnc32)O1	.	4.7	-5.3	20.3*	.	.
Cc1ccccc1-n1c(O)c(/C=N/N2CCCCC2c2cccnc2)c(=O)[nH]c1=O (stereo unspecified)	-0.5	1.4	-5.7	24.2*	1.2	0.7
O=C(COC(=O)COc1ccccc1)Nc1ccc(Br)cc1F	-4.3	1.2	7.5	14.5*	0.0	-0.2
O=C(NC1CCCCC1)C(c1ccncc1)n1c(=O)c(-c2cc3ccccc3[nH]2)nc2ccccc21 (stereo unspecified)	.	6.8	-0.8	17.2	.	.
CC(=O)Nc1ccc(S(=O)(=O)N(C)c2ccc(OCCOc3cccc(C)c3)cc2)cc1	-9.6	19.4	38.7*	-7.6	7.9	8.8
Cc1ccc(CC2C(=O)N(CC(=O)O)C(=O)C2C)cc1 (stereo unspecified)	-16.6	1.0	28.8*	14.9	0.3	-0.3
COc1ccc(NC(C)=O)cc1S(=O)(=O)N(C)Cc1c(C)nn(-c2ccccc2)c1C	2.6	2.2	10.8	2.3	-0.3	0.1
O=C1CCCC(O)=C1N=Nc1cccc(C(=O)O)c1	-15.9	3.2	-2.1	20.4*	-0.2	-0.3
Cc1ccc(CN2CCCNC2=O)cc1	-5.0	0.2	7.0	1.3	0.6	0.2
O=C(/C=C/c1ccco1)N(Cc1ccccc1F)C1CCS(=O)(=O)C1 (stereo unspecified)	-7.0	0.9	5.4	0.2	0.2	0.1
Cc1cccn2c(=O)c(/C=C(\C#N)C(N)=O)c(N3CCN(Cc4ccc5c(c4)OCO5)CC3)nc12	-6.4	6.5	39.8*	-19.9	-1.8	-2.7
Cn1ccnc1C1CCCCN1Cc1nc(Cc2cccc(C(F)(F)F)c2)no1 (stereo unspecified)	-0.4	2.8	38.6*	-21.3	0.5	-0.2
CC(=O)N1CCc2cc(S(=O)(=O)NC(CC(C)C)C(=O)N3CCc4ccccc4C3)ccc21 (stereo unspecified)	-9.2	1.5	29.1*	32.4*	-1.0	-2.2
O=C(COc1ccccc1[N+](=O)[O-])c1ccccc1	0.1	0.5	1.9	3.1	0.7	-1.2
Cc1c(C)c2cccnc2c2ncccc12	-1.6	0.1	-6.0	12.6	-0.4	-2.3
Cc1nc(N2CCN(c3ccccc3)CC2)[nH]c(=O)c1C	-5.3	-1.4	1.7	1.9	-0.8	-0.9
COC(=O)c1ccccc1N(C)S(=O)(=O)c1cc2c3c(c1)CCC(=O)N3CCC2	-5.3	5.1	1.5	-3.8	-0.1	-0.2
O=C(c1cccc(C(F)(F)F)c1)C1CCCN(C(=O)/C=C/c2cnc[nH]2)C1 (stereo unspecified)	.	2.9	3.6	-0.5	.	.
O=C(CCc1nnc2n(CCc3ccccc3)c(=O)c3ccccc3n12)NCCCN1CCCCC1	-3.8	7.6	37.4*	-13.0	1.2	0.8
O=C(c1[nH]c(C(F)(F)F)nc1-c1ccccc1)N1CCN(c2ccccc2)CC1	.	0.6	-11.5	1.8	.	.
CC(C)NC(=O)C1(C)CN(S(C)(=O)=O)CC(=O)N1CCc1ccccc1 (stereo unspecified)	.	0.9	4.0	0.5	.	.
CC(C)(C)C(=O)NC(=S)NNC(=O)c1ccc(-c2ccccc2)cc1	-11.1	140.9*	98.5*	-54.2	117.2*	108.2*
SMILES	OXTR potentiator	M4 ag	CHRM4 antagonist	M4 PAM	V1aR counter	OXTR agonist
CC(C)N(C)S(=O)(=O)c1ccc(NC(=O)CSC(=S)N2CCCC2)cc1	-4.1	3.4	-5.5	-1.1	0.9	0.2
COc1ncnc2c1ncn2CCCNCC(C)c1ccccc1 (stereo unspecified)	.	0.2	-3.1	-6.5	.	.
Nc1c(-c2ccc(C(F)(F)F)cc2)nc2ncccn12	.	1.4	-4.2	5.5	.	.
Cc1noc(C)c1C(=O)Nc1cccc2ncccc12	2.1	0.8	-7.5	-1.8	0.5	1.0
CCOC(=O)/C(=C/c1ccc(Cl)cc1)NC(=O)c1ccco1	-7.3	1.6	-12.3	23.5*	1.1	-0.4
CN1CCC(Oc2ccc(Sc3ccccc3)cc2)CC1	-8.9	12.1	34.0*	-17.5	11.4	22.4*
COc1ccc(CN2C(=O)CSCC2(C)C(=O)NCc2ccccc2)cc1 (stereo unspecified)	.	10.5	-18.7	-0.5	.	.
O=c1c(Cl)c(Cl)cnn1Cc1nnc(-c2ccccc2Br)o1	.	119.6*	98.9*	-24.5	.	.
CCCCNC(=O)c1nc(C2CCN(S(=O)(=O)c3c(OC)cccc3OC)CC2)oc1-c1ccccc1	.	5.1	4.5	-9.2	.	.
CN(C)Cc1nnnn1-c1cccc(-n2nnnc2CN(C)C)c1	-1.7	1.6	5.5	10.7	1.1	1.1
Clc1ccccc1OCc1nnc(-c2ccccc2Br)o1	-2.6	0.2	8.7	-0.5	-0.4	-2.3
CN(Cc1ccccc1)C(c1ccnc2ccccc12)c1nnnn1-c1ccc2c(c1)OCCO2 (stereo unspecified)	.	3.7	-9.8	3.9	.	.
CCC(C)[C@H](NC(=O)NCCCOC(C)C)C(=O)OC (stereo partly specified)	-1.2	0.6	2.6	5.6	1.0	-0.5
OC[C@@H]1CN(Cc2ccc(-c3ccccc3)cc2)C[C@H](n2cnc3c(Nc4ccccc4)ncnc32)O1	.	21.0	37.2*	-10.5	.	.
COc1ccc(CNC(C)C23CC4CC(CC(C4)C2)C3)c(OC)c1OC (stereo unspecified)	-15.9	5.6	4.0	-4.3	5.4	2.5
O=C(CCNC(=O)c1ccco1)Nc1ccccc1	4.0	1.7	-11.7	15.7*	0.8	0.4
c1ccc(Cn2nnnc2-c2ccco2)cc1	-3.9	1.5	3.9	37.4*	1.3	0.5
